Measured values reported in article PMC3143825 (Bioorganic & medicinal chemistry, 2011).

How the values were obtained:
[1] = tested on: Hsp90 from SKBr3 cellular extracts; experiment: Fluorescence polarization; format: binding; details: for IC50: read-out: IC50, binding affinity for Hsp90, Hsp90 from SKBr3 cellular extracts, displacement of GM-cy3B (6 nM), 4°C, 24 h
[2] = target: Cell surface Hsp90 in MV4-11 leukemia cells (Homo sapiens, UniProt P07900); experiment: Flow cytometry detection of cell surface Hsp90; format: cell-based; details: MV4-11 cells, 2 h at 37°C, SA-PE staining; D-biotin as control
[3] = tested on: c-Kit and IGF-IR in MDA-MB-468 cells; format: cell-based; details: 5 μM, 24 h
Procedure, shortened: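 MDA-MB-468 breast cancer cells kept in DME/F12 with 10% FBS, 1% L-glutamine and 1% penicillin/streptomycin at 37°C under 5% CO₂. Grown to 60–70% confluence, then exposed to test compound for 24 h. Lysed in 50 mM Tris pH 7.4, 150 mM NaCl, 1% NP-40. 10–50 μg protein run on SDS-PAGE and blotted to nitrocellulose. Probed with anti-IGF-IR (1:1000) and anti-c-Kit (1:200), then HRP secondary (1:3000), with ECL detection.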

Row | SMILES | fold loss in potency as compared to SNX-2112 ([1]; FP assay, SKBr3 extract) | IC50 [1] | detection of cell surface Hsp90 [2] | steady-state levels of c-Kit and IGF-IR [3]
1 | CC1(C)CC(=O)c2c(C(F)(F)F)nn(-c3ccc(C(N)=O)c(N[C@H]4CC[C@H](N)CC4)c3)c2C1 [Compound 18, 2-(trans-4-Aminocyclohexylamino)-4-(6,6-dimethyl-4-oxo-3-(trifluoromethyl)-4,5,6,7-tetrahydro-1H-indazol-1-yl)benzamide] | ~14 fold | 210 nM | – | –
2 | Nc1ncnc2c1nc(Sc1cc3c(cc1I)OCO3)n2CCCNCCOCCOCCOCCNC(=O)CCCC[C@@H]1SC[C@@H]2NC(=O)N[C@@H]21 [Compound 7] | – | 67.1 nM | can detect Hsp90 expression on the surface of leukemia cells | –
3 | CC(C)NCCCn1c(Sc2cc3c(cc2I)OCO3)nc2c(N)ncnc21 [PU-H71, reference compound] | – | 22.4 nM | – | reduction in the steady-state levels
4 | CCNC(=O)c1noc(-c2cc(C(C)C)c(O)cc2O)c1-c1ccc(CNCCCCCCN)cc1 [Compound 10, 4-(4-((6-Aminohexylamino)methyl)phenyl)-5-(2,4-dihydroxy-5-isopropylphenyl)-N-ethylisoxazole-3-carboxamide] | – | 7 nM | – | –
5 | CCNC(=O)c1noc(-c2cc(C(C)C)c(O)cc2O)c1-c1ccc(CN2CCOCC2)cc1 [NVP-AUY922, reference compound] | – | 4.1 nM | – | –
6 | CC1(C)CC(=O)c2c(C(F)(F)F)nn(-c3ccc(C(N)=O)c(N[C@H]4CC[C@H](NC(=O)CCCCCN)CC4)c3)c2C1 [Compound 20, 2-(trans-4-(6-Aminohexanamido)cyclohexylamino)-4-(6,6-dimethyl-4-oxo-3-(trifluoromethyl)-4,5,6,7-tetrahydro-1H-indazol-1-yl)benzamide] | – | 24.7 nM | – | –
